Results as given in publication PMC10755797 (The Journal of Biological Chemistry, 2023).
“And” between values parts separate entries of the source, which are not always exact repeats. Identical values can stand only once. “Also recorded” adds a separate entry of the source.

Legend:
[1] = In vivo metabolite identification by LC-MS in plasma, colon and feces; settings: mice, 10 mg/kg MMT3-72 orally, 6 h
[2] = Pharmacokinetic study in mice; assay type: in vivo
Method in brief: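 Female C57BL/6 mice (6–8 weeks) were dosed orally at 10 mg/kg in the pH-adjusted beta-cyclodextrin/hyaluronic acid/PBS vehicle. Sacrifice at 0.5, 2, 4, 12 and 24 h; cardiac blood for plasma; intestinal tissue homogenized in PBS to 10%; intestinal contents homogenized in PBS. Parent and metabolite were measured by LC-MS/MS (C18, 0.1% formic acid water/acetonitrile gradient, 0.4 ml/min). Detection limit 2 ng/ml or 2 ng/g. n = 3, mean ± SD.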

JAK3 = molecular target: T1, JAK3 (Homo sapiens, UniProt P52333); assay: Kinase-Glo Max kinase assay, purified enzyme; assay type: biochemical
T1 sequence (P52333 1-1124): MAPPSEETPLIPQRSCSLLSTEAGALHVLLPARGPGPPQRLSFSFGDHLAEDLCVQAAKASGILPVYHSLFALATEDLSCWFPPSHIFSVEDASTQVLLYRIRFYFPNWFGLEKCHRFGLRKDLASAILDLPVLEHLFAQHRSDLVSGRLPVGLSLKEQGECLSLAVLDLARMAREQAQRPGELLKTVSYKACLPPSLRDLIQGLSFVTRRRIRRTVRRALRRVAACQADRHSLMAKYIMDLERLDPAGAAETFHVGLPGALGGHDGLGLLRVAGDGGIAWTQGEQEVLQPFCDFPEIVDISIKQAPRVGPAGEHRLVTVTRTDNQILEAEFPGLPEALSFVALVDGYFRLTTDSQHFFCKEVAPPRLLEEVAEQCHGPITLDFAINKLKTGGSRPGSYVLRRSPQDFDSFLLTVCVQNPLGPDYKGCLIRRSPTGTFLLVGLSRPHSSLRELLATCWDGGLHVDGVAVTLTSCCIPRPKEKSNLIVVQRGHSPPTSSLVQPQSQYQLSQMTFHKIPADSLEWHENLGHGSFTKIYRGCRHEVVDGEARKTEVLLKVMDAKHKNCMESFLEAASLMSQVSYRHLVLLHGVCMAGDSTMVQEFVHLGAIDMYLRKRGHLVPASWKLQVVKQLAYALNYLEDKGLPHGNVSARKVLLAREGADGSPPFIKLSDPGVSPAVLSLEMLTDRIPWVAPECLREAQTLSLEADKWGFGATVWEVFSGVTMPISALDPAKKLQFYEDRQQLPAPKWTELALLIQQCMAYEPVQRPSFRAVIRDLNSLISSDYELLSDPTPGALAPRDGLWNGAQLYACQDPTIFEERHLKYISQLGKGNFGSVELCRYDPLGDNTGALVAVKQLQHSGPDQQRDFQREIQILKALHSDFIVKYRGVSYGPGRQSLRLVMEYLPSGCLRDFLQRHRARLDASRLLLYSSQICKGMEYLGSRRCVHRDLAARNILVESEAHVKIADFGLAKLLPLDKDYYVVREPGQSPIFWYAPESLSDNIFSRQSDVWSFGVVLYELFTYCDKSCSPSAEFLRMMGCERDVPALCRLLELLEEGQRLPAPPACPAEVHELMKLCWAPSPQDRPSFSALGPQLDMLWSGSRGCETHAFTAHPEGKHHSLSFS

DSS-induced colitis [3] = assay: DSS-induced colitis in mice: DAI score, colon length; assay type: in vivo; settings: for improvement of DAI score or disease severity: 1 mg/kg orally every other day; for mice that developed moderate colitis / mice that developed severe colitis: n = 10
Method in brief: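 Female C57BL/6 mice (6–8 weeks), randomized; 3% DSS in distilled water for 5 days, with water-only controls. Test compound or reference JAK inhibitor was given by oral gavage every other day in a pH-adjusted vehicle (80% v/v beta-cyclodextrin:water 1:4, 15% hyaluronic acid, 5% PBS); vehicle-only group. Stool consistency and occult blood were scored daily as DAI 0–3. Colon length was measured at sacrifice on day 5. Mean ± SD; ANOVA with Tukey.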

JAK1 = JAK1 (Homo sapiens, UniProt P23458); assay: Kinase-Glo Max kinase assay, purified enzyme; assay type: biochemical
DSS-induced colitis [4] = assay: H&E staining of colon tissues, DSS-induced colitis; assay type: in vivo, mice
JAK2 = JAK2 (Homo sapiens, UniProt O60674); assay: Kinase-Glo Max kinase assay, purified enzyme; assay type: biochemical
TYK2 = TYK2 (Homo sapiens, UniProt P29597); assay: Kinase-Glo Max kinase assay, purified enzyme; assay type: biochemical
[5] = In vitro conversion of MMT3-72 to MMT3-72-M2 by colon contents; assay type: in vitro ADME, mice
Method in brief: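 Fresh colon contents from female C57BL/6 mice (6–8 weeks) were suspended at 10% (w/v) in PBS as an azoreductase source, or boiled to deactivate. Test compound at 0.1 mM final was shaken at 1000 rpm, 37 °C. Aliquots at 0, 1, 2, 4, 6, 24 and 48 h were diluted 10-fold and extracted with acetonitrile. Parent and released metabolite were quantified by LC-MS/MS.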

phosphorylation of STAT3 = assay: Western blot of colon tissues: STAT3 and phosphorylated STAT3; assay type: in vivo, mice; settings: DSS-induced colitis, oral MMT3-72
Method in brief: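 Colon tissue came from the DSS colitis study. It was rinsed in cold PBS, homogenized in RIPA buffer, sonicated and centrifuged; protein was measured by BCA. 200 μg total protein per group underwent SDS electrophoresis and transfer to PVDF. Blots were probed overnight at 4 °C with antibodies to JAK2, STAT3, phospho-STAT3 (Tyr705) and GAPDH, then HRP secondary for 1 h at room temperature, and imaged.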

[6] = single oral dose of radiolabeled fedratinib ref 21; cited from earlier work
[7] = 10 mg/kg orally every other day

TYK2, sequence (P29597 whole entry): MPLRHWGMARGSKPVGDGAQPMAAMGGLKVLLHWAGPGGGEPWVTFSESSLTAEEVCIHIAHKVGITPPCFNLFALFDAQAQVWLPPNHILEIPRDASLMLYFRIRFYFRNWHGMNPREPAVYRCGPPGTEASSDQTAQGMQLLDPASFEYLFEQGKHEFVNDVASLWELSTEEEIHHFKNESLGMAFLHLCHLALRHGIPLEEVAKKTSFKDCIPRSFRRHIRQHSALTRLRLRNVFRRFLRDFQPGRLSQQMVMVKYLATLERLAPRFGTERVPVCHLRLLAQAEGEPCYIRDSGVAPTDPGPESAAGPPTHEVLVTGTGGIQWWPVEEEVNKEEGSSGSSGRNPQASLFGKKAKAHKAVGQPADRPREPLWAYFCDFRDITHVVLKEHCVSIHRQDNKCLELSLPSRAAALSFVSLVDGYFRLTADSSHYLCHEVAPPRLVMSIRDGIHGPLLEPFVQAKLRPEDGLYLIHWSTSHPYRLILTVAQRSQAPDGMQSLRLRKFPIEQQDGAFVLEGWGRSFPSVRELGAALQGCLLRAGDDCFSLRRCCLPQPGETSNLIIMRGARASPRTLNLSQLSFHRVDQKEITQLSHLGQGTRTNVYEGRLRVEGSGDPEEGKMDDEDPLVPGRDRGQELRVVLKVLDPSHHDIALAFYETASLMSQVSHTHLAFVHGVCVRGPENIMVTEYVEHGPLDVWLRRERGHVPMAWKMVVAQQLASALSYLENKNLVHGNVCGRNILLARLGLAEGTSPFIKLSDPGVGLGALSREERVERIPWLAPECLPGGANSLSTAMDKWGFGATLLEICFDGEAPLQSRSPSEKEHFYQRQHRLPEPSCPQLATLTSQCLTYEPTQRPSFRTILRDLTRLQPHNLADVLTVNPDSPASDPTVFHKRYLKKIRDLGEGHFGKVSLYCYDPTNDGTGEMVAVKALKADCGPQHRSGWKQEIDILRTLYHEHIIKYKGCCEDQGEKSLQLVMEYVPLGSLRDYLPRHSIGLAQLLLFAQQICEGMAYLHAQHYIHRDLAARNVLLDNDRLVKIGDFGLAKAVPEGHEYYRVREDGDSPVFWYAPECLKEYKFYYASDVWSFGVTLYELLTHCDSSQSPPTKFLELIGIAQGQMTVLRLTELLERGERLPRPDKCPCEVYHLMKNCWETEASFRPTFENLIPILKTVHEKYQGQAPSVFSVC
JAK2, sequence (O60674 whole entry): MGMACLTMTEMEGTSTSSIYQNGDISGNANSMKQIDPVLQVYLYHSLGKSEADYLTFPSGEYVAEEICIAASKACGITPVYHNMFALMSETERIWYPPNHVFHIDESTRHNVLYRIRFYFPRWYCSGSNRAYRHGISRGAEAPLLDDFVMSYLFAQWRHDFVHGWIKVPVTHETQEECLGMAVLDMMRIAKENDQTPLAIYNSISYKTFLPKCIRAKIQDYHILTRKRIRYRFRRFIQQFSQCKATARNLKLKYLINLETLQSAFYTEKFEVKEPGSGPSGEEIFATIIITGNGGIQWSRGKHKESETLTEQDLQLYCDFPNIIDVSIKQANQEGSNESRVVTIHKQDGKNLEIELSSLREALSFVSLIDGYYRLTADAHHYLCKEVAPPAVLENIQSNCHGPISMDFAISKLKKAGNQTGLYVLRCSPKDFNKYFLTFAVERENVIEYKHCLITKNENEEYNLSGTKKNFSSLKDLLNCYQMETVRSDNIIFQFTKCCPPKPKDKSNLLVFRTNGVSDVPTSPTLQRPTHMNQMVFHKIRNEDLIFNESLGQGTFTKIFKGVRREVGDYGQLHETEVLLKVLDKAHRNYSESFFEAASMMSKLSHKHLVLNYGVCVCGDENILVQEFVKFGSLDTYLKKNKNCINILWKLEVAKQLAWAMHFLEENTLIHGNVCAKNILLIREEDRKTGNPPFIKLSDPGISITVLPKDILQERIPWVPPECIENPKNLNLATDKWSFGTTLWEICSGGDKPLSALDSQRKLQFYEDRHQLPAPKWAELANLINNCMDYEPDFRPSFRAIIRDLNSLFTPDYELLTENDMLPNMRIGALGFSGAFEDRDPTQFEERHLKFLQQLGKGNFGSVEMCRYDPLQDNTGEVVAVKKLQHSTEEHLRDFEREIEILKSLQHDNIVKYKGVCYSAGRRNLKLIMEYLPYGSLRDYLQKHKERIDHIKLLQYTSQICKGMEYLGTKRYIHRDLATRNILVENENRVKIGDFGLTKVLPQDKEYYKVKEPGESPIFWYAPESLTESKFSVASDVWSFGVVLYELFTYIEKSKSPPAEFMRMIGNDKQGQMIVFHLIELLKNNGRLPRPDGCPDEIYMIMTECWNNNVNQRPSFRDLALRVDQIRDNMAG
JAK1, sequence (P23458 whole entry): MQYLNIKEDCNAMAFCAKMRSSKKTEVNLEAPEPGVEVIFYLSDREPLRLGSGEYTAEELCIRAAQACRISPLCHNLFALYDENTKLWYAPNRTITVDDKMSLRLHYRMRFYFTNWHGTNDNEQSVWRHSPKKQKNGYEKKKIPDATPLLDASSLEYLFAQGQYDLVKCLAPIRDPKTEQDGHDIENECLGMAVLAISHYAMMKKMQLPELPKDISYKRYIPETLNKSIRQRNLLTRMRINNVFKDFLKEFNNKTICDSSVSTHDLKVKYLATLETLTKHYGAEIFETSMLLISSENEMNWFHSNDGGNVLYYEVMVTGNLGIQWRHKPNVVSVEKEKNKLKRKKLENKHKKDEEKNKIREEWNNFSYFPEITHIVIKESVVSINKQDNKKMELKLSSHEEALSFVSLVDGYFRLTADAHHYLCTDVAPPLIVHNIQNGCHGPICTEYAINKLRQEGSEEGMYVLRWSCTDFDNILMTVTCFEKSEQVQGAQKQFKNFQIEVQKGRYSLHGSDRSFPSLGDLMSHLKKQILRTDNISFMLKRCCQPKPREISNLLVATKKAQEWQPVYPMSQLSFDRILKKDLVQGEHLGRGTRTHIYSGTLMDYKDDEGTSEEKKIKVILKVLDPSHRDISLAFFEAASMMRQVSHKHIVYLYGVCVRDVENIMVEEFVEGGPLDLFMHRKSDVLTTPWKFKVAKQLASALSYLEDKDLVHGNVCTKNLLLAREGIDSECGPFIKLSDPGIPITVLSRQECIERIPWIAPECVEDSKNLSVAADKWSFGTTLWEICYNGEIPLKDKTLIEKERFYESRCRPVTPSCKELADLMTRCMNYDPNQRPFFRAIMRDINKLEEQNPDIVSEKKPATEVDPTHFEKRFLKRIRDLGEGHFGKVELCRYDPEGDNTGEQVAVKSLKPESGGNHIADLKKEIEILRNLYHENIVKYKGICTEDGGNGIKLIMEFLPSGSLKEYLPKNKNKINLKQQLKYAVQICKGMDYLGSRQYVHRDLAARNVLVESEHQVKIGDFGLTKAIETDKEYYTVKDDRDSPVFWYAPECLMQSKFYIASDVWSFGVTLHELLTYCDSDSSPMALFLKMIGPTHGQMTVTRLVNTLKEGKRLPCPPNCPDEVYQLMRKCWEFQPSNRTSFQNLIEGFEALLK

IC50 (JAK3) [nM] | IC50 (JAK1; Enzyme IC50 JAK1, 0.1 mM ATP) [nM] | IC50 (JAK2; Enzyme IC50 JAK2, 0.1 mM ATP) [nM] | IC50 (TYK2; Enzyme IC50 TYK2, 0.1 mM ATP) [nM] | Structure (SMILES) | where detected (plasma, colon tissues, feces), in words [1] | improvement of DAI score or disease severity (DSS-induced colitis [3]) | improvement of DAI score vs DSS-induced colitis (DSS-induced colitis [3]; 5 mg/kg orally every other day) | recovery of colon length from DSS-induced colitis (DSS-induced colitis [3]; 10 mg/kg) | improvement of DAI score vs DSS-induced colitis (DSS-induced colitis [3]; [7]) | mice that developed severe colitis (DSS-induced colitis [3]; 10 mg/kg) | epithelial loss and infiltration of immune cells (H&E) (DSS-induced colitis [4]; 5 mg/kg) | epithelial loss and infiltration of immune cells (H&E) (DSS-induced colitis [4]; 10 mg/kg) | further results
5240 | 368 | 630 | 4700 | Cc1cnc(Nc2ccc(OCCOc3ccc(/N=N/c4ccc(C(=O)NCCC(=O)O)cc4)cc3C(=O)O)cc2)nc1Nc1cccc(S(=O)(=O)NC(C)(C)C)c1 [MMT3-72, (E)-2-(2-(4-((4-((3-(N-(tertbutyl)sulfamoyl)phenyl)amino)-5-methylpyrimidin-2-yl)amino)phenoxy)ethoxy)-5-((4-((2-carboxyethyl)carbamoyl)phenyl)diazenyl)benzoic acid] | only detected in the feces | did not improve DAI score or disease severity | 5 fold | recovered the colon length | 10 fold | no mice | reduced epithelial loss and decreased infiltration of immune cells | reduced epithelial loss and decreased infiltration of immune cells | detection in colon/GI tissue or systemic circulation/plasma ([2]; mice, 10 mg/kg MMT3-72 orally): not detected; mice that developed moderate colitis (DSS-induced colitis [3]; 5 mg/kg): 10%; mice that developed severe colitis (DSS-induced colitis [3]; 5 mg/kg): no mice; mice that developed moderate colitis (DSS-induced colitis [3]; 10 mg/kg): no mice; stability in heat-deactivated colon contents ([5]; boiled colon contents, aqueous environment): most MMT3-72 remained intact; MMT3-72 metabolized ([5]; fresh colon contents, within 48 h of incubation): more than 90%; phosphorylation of STAT3 in colon tissue (phosphorylation of STAT3): effectively inhibit the phosphorylation of STAT3; also recorded: inhibited the phosphorylation of STAT3
– | – | – | – | C[C@@H]1CCN(C(=O)CC#N)C[C@@H]1N(C)c1ncnc2[nH]ccc12 [tofacitinib, reference compound] | – | did not improve DAI score or disease severity | did not show any improvement in DAI score | recovered the colon length | showed improvement in DAI score | 10% | did not show improvement in epithelial cell loss and infiltration of immune cells | moderate improvement | –
– | – | – | – | Cc1cnc(Nc2ccc(OCCN3CCCC3)cc2)nc1Nc1cccc(S(=O)(=O)NC(C)(C)C)c1 [fedratinib] | – | – | – | – | – | – | – | – | excreted in feces unchanged [6]: 23%; fedratinib-derived radioactivity excreted in feces [6]: ~77%
329 | 10.8 | 26.3 | 91.6 | Cc1cnc(Nc2ccc(OCCO)cc2)nc1Nc1cccc(S(=O)(=O)NC(C)(C)C)c1 [MMT3-72-M2, N-(tert-butyl)-3-((2-((4-(2-hydroxyethoxy)phenyl)amino)-5methylpyrimidin-4-yl)amino)benzenesulfonamide] | only detected in the colon tissues and the feces with limited detection in the plasma | – | – | – | – | – | – | – | concentration at 12 h ([2]; female, C57BL/6, mouse, colon tissue, po, 10 mg/kg): 131 ng/g and ~285 nM; duration of effective concentrations in colon tissue ([2]; mice, 10 mg/kg MMT3-72 orally): 12 h; Cmax in plasma ([2]; mice, 10 mg/kg MMT3-72 orally, 10 mg/kg): < 8 ng/mL; time after which undetectable in plasma ([2]; mice, 10 mg/kg MMT3-72 orally, limit of detection 2 ng/ml): 4 h; IC50 (JAK1; IC50 JAK1 expressed in ng/ml, converted from nM): ~10.6 nM; IC50 (JAK2; IC50 JAK2 expressed in ng/ml, converted from nM): ~25.7 nM; IC50 (TYK2; IC50 TYK2 expressed in ng/ml, converted from nM): ~89.3 nM; formation of MMT3-72-M2 from MMT3-72 ([5]; fresh colon contents): readily converted from MMT3-72
